Compound activity: PubChem BioAssay, Broad Institute
Most compounds without a hit are left out; they make up all but 5.8% or so of the library.
KDM4C inh: blocks human GASC-1 (KDM4C) demethylase activity | 96,000 compounds, 0.15% hits | GST-KDM4C 2-372, H3K9me3 peptide, LANCE TR-FRET | inhibition, % at 12.5 µM | AID 720574;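 active = mean replicate inhibition above about 25%, with at least 55% of replicates also reaching it, limit read from the data, passing the limit was not always enough; inconclusive = only one of those two conditions met; inactive = neither condition met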
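reagent = H3K9me3 peptide substrate, Fe(II), 2-oxoglutarate | system = GST-tagged GASC-1 (JMJD2C) catalytic fragment, aa 2-372 | amount = enzyme final amount 10 nM | read-out = Fall in 671/618 emission ratio as inhibition | medium = HEPES buffer, pH 7.5, plus ascorbate | schedule = 30 min reaction, 60 min detection, RT | measured by = LANCE TR-FRET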
Pf Dd2 growth: P. falciparum Dd2 growth inhibition | activity change, % at 10 µM | 94,000 compounds, 2.3% hits | SYBR Green, 72 h; active compounds read low | AID 1159554; in the data active = activity change below about -80%; inconclusive = no clear call, values can overlap the other calls
Tcruzi prolif: blocks T. cruzi growth in NIH3T3 culture | T. cruzi beta-gal in NIH3T3, GalScreen luminescence, 90 h | inhibition, % at 8.34 µM | 77,000 compounds, 5.9% hits;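 active = mean inhibition above about 93%, with at least 55% of replicates each passing it, limit read from the data, passing the limit was not always enough; inconclusive = only one of those two conditions holds; inactive = neither condition holds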
IDH1 mut inh: blocks human IDH1 R132H reductase activity; O75874; diaphorase/resazurin fluorescence, 60 min; inhibition, % at 10 µM; 70,000 compounds, 0.18% hits; AID 624101; in the data active = inhibition above about 34%; inconclusive = no clear call, values can overlap the other calls; inactive = below about 11%
Target sequence (O75874 whole entry R132H): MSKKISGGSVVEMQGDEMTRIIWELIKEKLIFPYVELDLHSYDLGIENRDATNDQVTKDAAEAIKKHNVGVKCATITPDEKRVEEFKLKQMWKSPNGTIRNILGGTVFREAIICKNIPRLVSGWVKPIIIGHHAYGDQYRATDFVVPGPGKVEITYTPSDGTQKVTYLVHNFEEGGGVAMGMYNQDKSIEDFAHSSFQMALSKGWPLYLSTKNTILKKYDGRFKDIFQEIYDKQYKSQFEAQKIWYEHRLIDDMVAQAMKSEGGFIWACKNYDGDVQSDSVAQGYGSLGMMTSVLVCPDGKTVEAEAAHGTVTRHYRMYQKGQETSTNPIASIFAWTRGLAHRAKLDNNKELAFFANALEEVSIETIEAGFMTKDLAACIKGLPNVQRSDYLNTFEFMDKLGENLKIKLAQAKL
Of the large screens only hits and unclear results are named; the others gave an inactive call; ! = not active in a repeat.

C[C@@H]1CCCCO[C@H](CN(C)Cc2ccc(C(F)(F)F)cc2)[C@H](C)CN([C@@H](C)CO)C(=O)c2cc(NC(=O)c3ccccc3)ccc2O1	Pf Dd2 growth -85 (no result: IDH1 mut inh)
C[C@@H]1CCCCO[C@@H](CN(C)S(=O)(=O)c2cn(C)cn2)[C@H](C)CN([C@H](C)CO)C(=O)c2cc(NC(=O)Nc3cccc4ccccc34)ccc2O1	none (no result: IDH1 mut inh)
C[C@@H]1CN([C@@H](C)CO)C(=O)c2cc(NC(=O)Nc3ccccc3)ccc2O[C@@H](C)CCCCO[C@@H]1CN(C)Cc1ccc(C(F)(F)F)cc1	Pf Dd2 growth -82
COc1ccc(NC(=O)Nc2ccc3c(c2)C(=O)N([C@H](C)CO)C[C@@H](C)[C@H](CN(C)Cc2ccc(C(F)(F)F)cc2)O3)cc1	none
C[C@@H]1CN([C@@H](C)CO)C(=O)c2c(c3ccccc3n2C)-c2ccccc2CO[C@@H]1CN(C)Cc1ccc(Oc2ccccc2)cc1	Pf Dd2 growth -87.3 (no result: Tcruzi prolif, IDH1 mut inh)
COc1ccc(NC(=O)N(C)C[C@@H]2OCCCC[C@H](C)Oc3ccc(NC(=O)c4ccccc4)cc3C(=O)N([C@@H](C)CO)C[C@@H]2C)cc1	Pf Dd2 growth -84 (no result: IDH1 mut inh)
COc1ccc(NC(=O)Nc2ccc3c(c2)C(=O)N([C@H](C)CO)C[C@H](C)[C@@H](CN(C)CC2CC2)OCCCC[C@H](C)O3)cc1	Pf Dd2 growth -84.2 (no result: IDH1 mut inh)
COc1ccc(CN(C)C[C@H]2OCCCC[C@H](C)Oc3ccc(NC(=O)Nc4ccc(OC)cc4)cc3C(=O)N([C@H](C)CO)C[C@@H]2C)cc1	none (no result: IDH1 mut inh)
C[C@@H]1CCCCO[C@@H](CN(C)C(=O)Nc2cccc3ccccc23)[C@@H](C)CN([C@@H](C)CO)C(=O)c2cc(NC(=O)Nc3cccc4ccccc34)ccc2O1	Pf Dd2 growth -83 (no result: IDH1 mut inh)
N#Cc1ccc(-c2ccc(C3[C@@H]4CN(C(=O)C5CC5)C[C@H]3N4)cc2)cc1 (stereo partly specified)	Pf Dd2 growth -88! (no result: Tcruzi prolif, IDH1 mut inh)
COc1ccccc1C#Cc1ccc2c(c1)O[C@@H](CN(C)Cc1cccnc1)[C@@H](C)CN([C@@H](C)CO)S2(=O)=O	none (no result: Tcruzi prolif)
COc1ccc(C[C@@H]2CCn3cc(nn3)COC[C@H](CC(C)C)NC2=O)cc1	none (no result: Pf Dd2 growth, Tcruzi prolif, IDH1 mut inh)
C[C@H]1CN([C@@H](C)CO)C(=O)c2c(c3ccccc3n2C)-c2ccccc2CO[C@@H]1CN(C)S(=O)(=O)c1ccc(C(F)(F)F)cc1	Pf Dd2 growth inconclusive (no result: Tcruzi prolif, IDH1 mut inh)
C[C@H]1CN([C@@H](C)CO)C(=O)c2c(c3ccccc3n2C)-c2ccccc2CO[C@@H]1CN(C)Cc1cccc(O)c1	Pf Dd2 growth -89 (no result: Tcruzi prolif, IDH1 mut inh)
C[C@@H]1CN([C@H](C)CO)C(=O)c2cc(NC(=O)NC3CCCCC3)ccc2O[C@@H](C)CCCCO[C@@H]1CN(C)C(=O)Nc1ccc(F)cc1	Pf Dd2 growth -88.0 (no result: Tcruzi prolif)
C[C@@H]1CCCCO[C@H](CN(C)C(=O)Nc2ccc(F)cc2)[C@H](C)CN([C@H](C)CO)C(=O)c2cc(NC(=O)C3CCCCC3)ccc2O1	Pf Dd2 growth -81.2 (no result: IDH1 mut inh)
COc1cccc(S(=O)(=O)N(C)C[C@H]2OCc3ccccc3-c3c(n(C)c4ccccc34)C(=O)N([C@@H](C)CO)C[C@H]2C)c1	none
Cc1ccc(S(=O)(=O)N(C)C[C@@H]2OCCCC[C@H](C)Oc3ccc(NC(=O)Nc4cccc5ccccc45)cc3C(=O)N([C@H](C)CO)C[C@H]2C)cc1	Pf Dd2 growth -82 (no result: Tcruzi prolif)
O=C(C[C@H]1C=C[C@H](NS(=O)(=O)c2ccc(F)cc2)[C@@H](CO)O1)NCc1ccc(Cl)c(Cl)c1	none
COCC(=O)N1CC2(CN(Cc3ccccc3Cl)C2)c2c([nH]c3cc(OC)ccc23)[C@H]1CO	none (no result: KDM4C inh, Tcruzi prolif, IDH1 mut inh)
C[C@@H]1CCCCO[C@@H](CN(C)Cc2ccc3c(c2)OCO3)[C@H](C)CN([C@H](C)CO)C(=O)c2cc(NC(=O)Cc3ccccc3)ccc2O1	none (no result: IDH1 mut inh)
C[C@@H]1CN([C@@H](C)CO)C(=O)c2c(c3ccccc3n2C)-c2ccccc2CO[C@@H]1CN(C)Cc1cccc(F)c1	Pf Dd2 growth -86 (no result: Tcruzi prolif, IDH1 mut inh)
C[C@@H]1CN([C@H](C)CO)S(=O)(=O)c2ccc(C#Cc3ccncc3)cc2O[C@@H]1CN(C)C(=O)Nc1ccc2c(c1)OCO2	none (no result: IDH1 mut inh)
Cc1ccc(S(=O)(=O)N(C)C[C@@H]2OCCCC[C@@H](C)Oc3ccc(NC(=O)Nc4cccc5ccccc45)cc3C(=O)N([C@@H](C)CO)C[C@@H]2C)cc1	Pf Dd2 growth -82 (no result: Tcruzi prolif, IDH1 mut inh)
CCCN1[C@@H]2c3ccc(-c4ccccc4)c(=O)n3C[C@@H]2[C@@H](CO)[C@@H]1C(=O)N[C@@H](C)c1ccccc1	none (no result: IDH1 mut inh)
C[C@@H]1CN([C@@H](C)CO)C(=O)Cc2cc(NC(=O)Cc3ccccc3)ccc2O[C@H]1CN(C)CC1CCCCC1	none
COc1ccc2c3c([nH]c2c1)[C@@H](CO)N(Cc1ccccc1)CC31CN(C(=O)Cc2ccccc2)C1	Pf Dd2 growth -84 (no result: KDM4C inh, Tcruzi prolif, IDH1 mut inh)
C[C@@H]1CN([C@H](C)CO)C(=O)c2c(c3ccccc3n2C)-c2ccccc2CO[C@H]1CN(C)S(=O)(=O)c1ccc(Cl)cc1	Pf Dd2 growth -84.1
C[C@H](CO)N1C[C@H](C)[C@@H](CN(C)Cc2ccccc2)Oc2ccc(NC(=O)Nc3ccc(F)cc3)cc2CC1=O	Pf Dd2 growth -88.3
C[C@H](CO)N1C[C@H](C)[C@H](CN(C)C(=O)c2cccc(F)c2)Oc2cc(-c3cccc(F)c3)ccc2S1(=O)=O	none
C[C@@H]1CN([C@@H](C)CO)S(=O)(=O)c2ccc(C3=CCCCC3)cc2O[C@H]1CN(C)C(=O)Cc1cccnc1	IDH1 mut inh 45.1
C[C@@H]1CN([C@H](C)CO)S(=O)(=O)c2ccc(Br)cc2O[C@@H]1CN(C)C(=O)C1CCCCC1	none (no result: IDH1 mut inh)
C[C@@H]1CN([C@H](C)CO)C(=O)c2cc(NS(=O)(=O)c3cccs3)ccc2O[C@@H](C)CCCCO[C@@H]1CN(C)S(=O)(=O)c1ccc(F)cc1	Pf Dd2 growth -89
CC1(C)CC(n2c(SCC(N)=O)nc3c(c2=O)C2(CCCC2)Cc2ccccc2-3)CCO1 (stereo unspecified)	none (no result: KDM4C inh, Pf Dd2 growth, Tcruzi prolif)
CCCN(C)C[C@H]1OCCCC[C@H](C)Oc2ccc(NC(=O)c3ccncc3)cc2C(=O)N([C@H](C)CO)C[C@H]1C	Pf Dd2 growth -86 (no result: IDH1 mut inh)
CN(C)c1ccc2c(c1)[C@@H]1C[C@H](CC(=O)O)O[C@@H](CO)[C@@H]1O2	none
COc1cccc(S(=O)(=O)N(C)C[C@@H]2OCc3ccccc3-c3c(n(C)c4ccccc34)C(=O)N([C@H](C)CO)C[C@@H]2C)c1	Pf Dd2 growth -88.9 (no result: IDH1 mut inh)
COc1ccc2c3c([nH]c2c1)[C@H](CO)N(Cc1ccccc1)CC31CN(C(=O)Cc2ccccc2)C1	none (no result: KDM4C inh, Tcruzi prolif, IDH1 mut inh)
C[C@@H]1CCCCO[C@H](CN(C)C(=O)CCC(F)(F)F)[C@@H](C)CN([C@@H](C)CO)C(=O)c2cc(NC(=O)C3CCCCC3)ccc2O1	none (no result: IDH1 mut inh)
COc1ccc(S(=O)(=O)Nc2ccc3c(c2)C(=O)N([C@H](C)CO)C[C@@H](C)[C@H](CN(C)C(=O)NC(C)C)O3)cc1	none
